In ChEMBL document CHEMBL1145439, “Fluorine-18-labeled benzamide analogues for imaging the sigma2 receptor status of solid tumors with positron emission tomography” (J Med Chem, 2007):

What was measured:
[1] = biological target: Sigma non-opioid intracellular receptor 1 (Cavia porcellus, UniProt Q60492); assay: Displacement of [3H](+)-pentazocine from sigma 1 receptor in guinea pig brain membrane after 90 mins; type: cell membranes
How it was run: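 Guinea pig brain membranes (~300 µg protein) with ~5 nM [3H](+)-pentazocine, 90 min at room temperature; nonspecific binding with 10 µM haloperidol; stopped with ice-cold Tris/NaCl buffer, filtered, scintillation counted. IC50 by nonlinear regression, one-site fit; Ki by Cheng-Prusoff, mean ± SEM.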

[2] = Displacement of [3H]DTG from sigma 2 receptor in rat liver membrane after 120 mins; type: cell membranes
How it was run: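 Rat liver membranes (~300 µg protein) incubated with ~5 nM [3H]DTG plus 1 µM (+)-pentazocine to mask σ1 sites, 120 min at room temperature; 10 µM haloperidol defines nonspecific binding; filtration and scintillation counting. One-site nonlinear regression IC50, converted to Ki by Cheng-Prusoff; mean ± SEM.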

[3] = Selectivity for rat liver sigma 2 receptor over guinea pig brain sigma 1 receptor
[4] = Tumor to fat ratio of the drug in mouse EMT6 tumor bearing BALB/c mouse at 10 to 20 uCi after 2 hrs; type: ADME
How it was run: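 Tumor-bearing female Balb/c mice (EMT-6 s.c. allograft, ~0.2 cm3) given 10-20 µCi 18F tracer in saline i.v. via tail vein; ≥4 per group; killed 120 min later. Tissues weighed and gamma-counted; ratio = tumor %ID/g divided by that organ's %ID/g.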

[5] = system: Blood; assay: Biodistribution in blood of mouse EMT6 tumor bearing BALB/c mouse at 10 to 20 uCi after 5 mins; type: ADME, organism-based; details: in vivo
How it was run: (§1)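 EMT-6 cells (5×10^5 in 100 µL PBS) implanted s.c. in scapular region of female Balb/c mice (~2 months, 17-22 g); studied 7-10 days later at ~0.2 cm3 tumor. 18F tracer 10-20 µCi in 100-150 µL saline via tail vein; ≥4 mice per time point; tissue removed at sacrifice, weighed, gamma-counted; %ID/g calculated.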

[6] = system: Blood; assay: Biodistribution in blood of mouse EMT6 tumor bearing BALB/c mouse at 10 to 20 uCi after 30 mins; type: ADME, organism-based; details: in vivo, 0.5 h; how it was run: as §1
[7] = system: Blood; assay: Biodistribution in blood of mouse EMT6 tumor bearing BALB/c mouse at 10 to 20 uCi after 60 mins; type: ADME, organism-based; details: in vivo, 1 h; how it was run: as §1
[8] = system: Blood; assay: Biodistribution in blood of mouse EMT6 tumor bearing BALB/c mouse at 10 to 20 uCi after 120 mins; type: ADME, organism-based; details: in vivo, 2 h; how it was run: as §1
[9] = system: Lung; assay: Biodistribution in lung of mouse EMT6 tumor bearing BALB/c mouse at 10 to 20 uCi after 5 mins; type: ADME, organism-based; details: in vivo; how it was run: as §1
[10] = system: Lung; assay: Biodistribution in lung of mouse EMT6 tumor bearing BALB/c mouse at 10 to 20 uCi after 30 mins; type: ADME, organism-based; details: in vivo, 0.5 h; how it was run: as §1
[11] = system: Lung; assay: Biodistribution in lung of mouse EMT6 tumor bearing BALB/c mouse at 10 to 20 uCi after 60 mins; type: ADME, organism-based; details: in vivo, 1 h; how it was run: as §1
[12] = system: Lung; assay: Biodistribution in lung of mouse EMT6 tumor bearing BALB/c mouse at 10 to 20 uCi after 120 mins; type: ADME, organism-based; details: in vivo, 2 h; how it was run: as §1
[13] = system: Liver; assay: Biodistribution in liver of mouse EMT6 tumor bearing BALB/c mouse at 10 to 20 uCi after 5 mins; type: ADME, organism-based; details: in vivo; how it was run: as §1
[14] = system: Liver; assay: Biodistribution in liver of mouse EMT6 tumor bearing BALB/c mouse at 10 to 20 uCi after 30 mins; type: ADME, organism-based; details: in vivo, 0.5 h; how it was run: as §1
[15] = system: Liver; assay: Biodistribution in liver of mouse EMT6 tumor bearing BALB/c mouse at 10 to 20 uCi after 60 mins; type: ADME, organism-based; details: in vivo, 1 h; how it was run: as §1
[16] = system: Liver; assay: Biodistribution in liver of mouse EMT6 tumor bearing BALB/c mouse at 10 to 20 uCi after 120 mins; type: ADME, organism-based; details: in vivo, 2 h; how it was run: as §1
[17] = system: Kidney; assay: Biodistribution in kidney of mouse EMT6 tumor bearing BALB/c mouse at 10 to 20 uCi after 5 mins; type: ADME, organism-based; details: in vivo; how it was run: as §1
[18] = system: Kidney; assay: Biodistribution in kidney of mouse EMT6 tumor bearing BALB/c mouse at 10 to 20 uCi after 30 mins; type: ADME, organism-based; details: in vivo, 0.5 h; how it was run: as §1
[19] = system: Kidney; assay: Biodistribution in kidney of mouse EMT6 tumor bearing BALB/c mouse at 10 to 20 uCi after 60 mins; type: ADME, organism-based; details: in vivo, 1 h; how it was run: as §1
[20] = system: Kidney; assay: Biodistribution in kidney of mouse EMT6 tumor bearing BALB/c mouse at 10 to 20 uCi after 120 mins; type: ADME, organism-based; details: in vivo, 2 h; how it was run: as §1
[21] = system: Muscle tissue; assay: Biodistribution in muscle of EMT6 tumor bearing BALB/c mouse at 10 to 20 uCi after 5 mins; type: ADME, organism-based; details: in vivo; how it was run: as §1
[22] = system: Muscle tissue; assay: Biodistribution in muscle of mouse EMT6 tumor bearing BALB/c mouse at 10 to 20 uCi after 30 mins; type: ADME, organism-based; details: in vivo, 0.5 h; how it was run: as §1
[23] = system: Muscle tissue; assay: Biodistribution in muscle of mouse EMT6 tumor bearing BALB/c mouse at 10 to 20 uCi after 60 mins; type: ADME, organism-based; details: in vivo, 1 h; how it was run: as §1
[24] = system: Muscle tissue; assay: Biodistribution in muscle of mouse EMT6 tumor bearing BALB/c mouse at 10 to 20 uCi after 120 mins; type: ADME, organism-based; details: in vivo, 2 h; how it was run: as §1
[25] = system: Adipose tissue; assay: Biodistribution in fat of mouse EMT6 tumor bearing BALB/c mouse at 10 to 20 uCi after 5 mins; type: ADME, organism-based; details: in vivo; how it was run: as §1
[26] = system: Adipose tissue; assay: Biodistribution in fat of mouse EMT6 tumor bearing BALB/c mouse at 10 to 20 uCi after 30 mins; type: ADME, organism-based; details: in vivo, 0.5 h; how it was run: as §1
[27] = system: Adipose tissue; assay: Biodistribution in fat of mouse EMT6 tumor bearing BALB/c mouse at 10 to 20 uCi after 60 mins; type: ADME, organism-based; details: in vivo, 1 h; how it was run: as §1
[28] = system: Adipose tissue; assay: Biodistribution in fat of mouse EMT6 tumor bearing BALB/c mouse at 10 to 20 uCi after 120 mins; type: ADME, organism-based; details: in vivo, 2 h; how it was run: as §1
[29] = system: Heart; assay: Biodistribution in heart of mouse EMT6 tumor bearing BALB/c mouse at 10 to 20 uCi after 5 mins; type: ADME, organism-based; details: in vivo; how it was run: as §1
[30] = system: Heart; assay: Biodistribution in heart of mouse EMT6 tumor bearing BALB/c mouse at 10 to 20 uCi after 30 mins; type: ADME, organism-based; details: in vivo, 0.5 h; how it was run: as §1
[31] = system: Heart; assay: Biodistribution in heart of mouse EMT6 tumor bearing BALB/c mouse at 10 to 20 uCi after 60 mins; type: ADME, organism-based; details: in vivo, 1 h; how it was run: as §1
[32] = system: Heart; assay: Biodistribution in heart of EMT6 tumor bearing BALB/c mouse at 10 to 20 uCi after 120 mins; type: ADME, organism-based; details: in vivo, 2 h; how it was run: as §1
[33] = system: Brain; assay: Biodistribution in brain of EMT6 tumor bearing BALB/c mouse at 10 to 20 uCi after 5 mins; type: ADME, organism-based; details: in vivo; how it was run: as §1
[34] = system: Brain; assay: Biodistribution in brain of EMT6 tumor bearing BALB/c mouse at 10 to 20 uCi after 30 mins; type: ADME, organism-based; details: in vivo, 0.5 h; how it was run: as §1
[35] = system: Brain; assay: Biodistribution in brain of EMT6 tumor bearing BALB/c mouse at 10 to 20 uCi after 60 mins; type: ADME, organism-based; details: in vivo, 1 h; how it was run: as §1
[36] = system: Brain; assay: Biodistribution in brain of mouse EMT6 tumor bearing BALB/c mouse at 10 to 20 uCi after 120 mins; type: ADME, organism-based; details: in vivo, 2 h; how it was run: as §1
[37] = system: Bone; assay: Biodistribution in bone of mouse EMT6 tumor bearing BALB/c mouse at 10 to 20 uCi after 5 mins; type: ADME, organism-based, Bone element; details: in vivo; how it was run: as §1
[38] = system: Bone; assay: Biodistribution in bone of mouse EMT6 tumor bearing BALB/c mouse at 10 to 20 uCi after 30 mins; type: ADME, organism-based, Bone element; details: in vivo, 0.5 h; how it was run: as §1
[39] = system: Bone; assay: Biodistribution in bone of mouse EMT6 tumor bearing BALB/c mouse at 10 to 20 uCi after 60 mins; type: ADME, organism-based, Bone element; details: in vivo, 1 h; how it was run: as §1
[40] = system: Bone; assay: Biodistribution in bone of mouse EMT6 tumor bearing BALB/c mouse at 10 to 20 uCi after 120 mins; type: ADME, organism-based, Bone element; details: in vivo, 2 h; how it was run: as §1
[41] = system: EMT6; assay: Biodistribution in tumor of mouse EMT6 tumor bearing BALB/c mouse at 10 to 20 uCi after 5 mins; type: ADME, organism-based; details: emt6, 5 min; how it was run: as §1
[42] = system: EMT6; assay: Biodistribution in tumor of EMT6 tumor bearing BALB/c mouse 10 to 20 uCi after 30 mins; type: ADME, organism-based; details: emt6, 0.5 h; how it was run: as §1
[43] = system: EMT6; assay: Biodistribution in tumor of mouse EMT6 tumor bearing BALB/c mouse at 10 to 20 uCi after 60 mins; type: ADME, organism-based; details: emt6, 1 h; how it was run: as §1
[44] = system: EMT6; assay: Biodistribution in tumor of mouse EMT6 tumor bearing BALB/c mouse at 10 to 20 uCi after 120 mins; type: ADME, organism-based; details: emt6, 2 h; how it was run: as §1
[45] = Decrease in tumor to muscle ratio of the drug in mouse EMT6 tumor bearing BALB/c mouse after 1 hr in presence of YUN-143; type: ADME; set-up: scale not given: the % may be the effect or the level left
How it was run: (§2)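 Blocking: 18F tracer coinjected i.v. with 1 mg/kg cold YUN-143 (σ1/σ2 ligand) into EMT-6 tumor-bearing female Balb/c mice; sacrificed at 60 min; tumor/muscle and tumor/fat ratios from %ID/g of gamma-counted tissues.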

[46] = Decrease in tumor to fat ratio of the drug in mouse EMT6 tumor bearing BALB/c mouse after 1 hr in presence of YUN-143; type: ADME; set-up: scale not given: the % may be the effect or the level left; how it was run: as §2

Sigma non-opioid intracellular receptor 1, sequence (Q60492 whole entry): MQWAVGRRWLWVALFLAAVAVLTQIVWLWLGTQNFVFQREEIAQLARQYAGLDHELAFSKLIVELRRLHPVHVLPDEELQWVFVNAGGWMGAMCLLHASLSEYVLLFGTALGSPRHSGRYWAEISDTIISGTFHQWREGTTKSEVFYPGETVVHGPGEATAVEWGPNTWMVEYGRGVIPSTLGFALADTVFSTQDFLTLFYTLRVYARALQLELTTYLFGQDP

COc1cc2c(cc1OC)CN(CCCCNC(=O)c1cc(Br)cc(OC)c1OCCF)CC2
Ki [1]: 15.3 µM
Ki [2]: 0.386 µM
Ratio Ki [3]: 40

COc1cc2c(cc1OC)CN(CCCCNC(=O)c1cc(C)ccc1OCC[18F])CC2
Ratio [4]: 8
Drug uptake [5]: 2.49 % ID/g
Drug uptake [6]: 1.16 % ID/g
Drug uptake [7]: 0.56 % ID/g
Drug uptake [8]: 0.35 % ID/g
Drug uptake [9]: 10.26 % ID/g
Drug uptake [10]: 2.36 % ID/g
Drug uptake [11]: 0.88 % ID/g
Drug uptake [12]: 0.43 % ID/g
Drug uptake [13]: 23.33 % ID/g
Drug uptake [14]: 10.51 % ID/g
Drug uptake [15]: 4.14 % ID/g
Drug uptake [16]: 2.05 % ID/g
Drug uptake [17]: 29.18 % ID/g
Drug uptake [18]: 6.86 % ID/g
Drug uptake [19]: 2.51 % ID/g
Drug uptake [20]: 0.87 % ID/g
Drug uptake [21]: 1.86 % ID/g
Drug uptake [22]: 0.7 % ID/g
Drug uptake [23]: 0.34 % ID/g
Drug uptake [24]: 0.24 % ID/g
Drug uptake [25]: 1.95 % ID/g
Drug uptake [26]: 0.59 % ID/g
Drug uptake [27]: 0.22 % ID/g
Drug uptake [28]: 0.08 % ID/g
Drug uptake [29]: 3.73 % ID/g
Drug uptake [30]: 1.15 % ID/g
Drug uptake [31]: 0.55 % ID/g
Drug uptake [32]: 0.27 % ID/g
Drug uptake [33]: 0.76 % ID/g
Drug uptake [34]: 0.27 % ID/g
Drug uptake [35]: 0.18 % ID/g
Drug uptake [36]: 0.12 % ID/g
Drug uptake [37]: 2.49 % ID/g
Drug uptake [38]: 0.96 % ID/g
Drug uptake [39]: 0.55 % ID/g
Drug uptake [40]: 0.45 % ID/g
Drug uptake [41]: 3.67 % ID/g
Drug uptake [42]: 2.54 % ID/g
Drug uptake [43]: 1.14 % ID/g
Drug uptake [44]: 0.64 % ID/g
Activity [45]: 50%
Activity [46]: 50%
